Measured values of several laboratories.
Each line is one published result; the experiments were not run side by side.
Target: Ephrin type-A receptor 8 (EPHA8, Homo sapiens, UniProt P29322)
Sequence (P29322 28-1005, as in one of the studies): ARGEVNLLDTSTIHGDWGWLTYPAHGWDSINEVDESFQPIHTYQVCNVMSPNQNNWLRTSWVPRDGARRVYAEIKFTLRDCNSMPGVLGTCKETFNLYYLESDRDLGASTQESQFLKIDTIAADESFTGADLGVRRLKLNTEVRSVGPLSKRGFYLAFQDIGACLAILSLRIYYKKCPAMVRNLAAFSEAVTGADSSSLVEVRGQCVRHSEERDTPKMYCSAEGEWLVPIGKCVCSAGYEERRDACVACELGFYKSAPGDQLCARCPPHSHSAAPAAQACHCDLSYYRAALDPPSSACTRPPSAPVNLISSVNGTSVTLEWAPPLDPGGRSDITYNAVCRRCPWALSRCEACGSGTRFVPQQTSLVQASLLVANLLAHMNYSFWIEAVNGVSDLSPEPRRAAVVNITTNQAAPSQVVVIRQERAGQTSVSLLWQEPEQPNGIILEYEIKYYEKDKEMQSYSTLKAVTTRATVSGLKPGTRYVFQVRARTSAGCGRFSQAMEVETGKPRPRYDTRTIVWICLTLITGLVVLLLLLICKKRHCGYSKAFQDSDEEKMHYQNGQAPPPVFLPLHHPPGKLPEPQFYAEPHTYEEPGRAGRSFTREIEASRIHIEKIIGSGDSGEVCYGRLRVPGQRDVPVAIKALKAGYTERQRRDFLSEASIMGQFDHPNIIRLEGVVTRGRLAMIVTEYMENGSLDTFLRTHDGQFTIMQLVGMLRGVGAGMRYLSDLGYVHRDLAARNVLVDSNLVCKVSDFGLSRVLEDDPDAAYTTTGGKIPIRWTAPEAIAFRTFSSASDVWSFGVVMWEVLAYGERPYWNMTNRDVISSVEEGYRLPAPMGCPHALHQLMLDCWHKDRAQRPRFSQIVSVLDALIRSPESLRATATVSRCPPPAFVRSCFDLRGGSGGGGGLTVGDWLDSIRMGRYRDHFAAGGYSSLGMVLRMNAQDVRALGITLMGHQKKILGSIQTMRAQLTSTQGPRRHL

SMILES | effect on | mode | technique | tested at | endpoint | value
Cn1cncc1[C@](O)(COc1ccc(C#N)cc1-c1ccc(OC(F)(F)F)cc1)c1ccc(C#N)cc1 | cell-free assay | – | competition with immobilised ligand | 1 µM | remaining binding | 72%
COc1cc(Cl)c(C(=O)N[C@@H](CN[C@H]2CC[C@@H](N)CC2)Cc2ccc(C#N)cc2)cc1-c1ccc(CN[C@H](C)c2ccc(C)cc2)o1 | enzyme activity | inhibitor | – | 1 µM | remaining activity | 107%
Nc1ncc(-c2nc(N3CCOCC3)nc(N3CCOCC3)n2)c(C(F)F)n1 | cell-free assay | – | competition with immobilised ligand | 10 µM | remaining binding | 100%
Cn1cc(-c2cccc(N3CCc4c(sc5c4CC(C)(C)C5)C3=O)c2CO)cc(Nc2ccncn2)c1=O | enzyme activity | inhibitor | – | 1 µM | inhibition | 1%
COc1cc(Nc2ncc(F)c(Nc3ccc4c(n3)NC(=O)C(C)(C)O4)n2)cc(OC)c1OC | binding | – | competition with immobilised ligand | 10 µM | inhibition | 58%
N#CC1(c2ccccn2)CCN(Cc2cc(C(=O)O)c(=O)n3ccccc23)CC1 | cell-free assay | – | competition with immobilised ligand | 1 µM | remaining binding | 100%
CC(C)(C)c1cc(C=C(C#N)C#N)cc(Br)c1O | enzyme activity | inhibitor | – | 0.5 µM | remaining activity | 100%
Cc1nn(C)cc1-c1nc2c(N3CCN(Cc4ccc(Cl)cc4)CC3)c(Cl)cnc2[nH]1 | binding | – | competition with immobilised ligand | 1 µM | remaining binding | 100%
O=c1[nH]c2ccccc2n1C1CCN(Cc2ccc(-c3[nH]c4cc5ncnc5cc4nc3-c3ccccc3)cc2)CC1 | cell-free assay | – | – | 0.5 µM | remaining signal | 106%
Cn1cc(-c2cc(F)cc(N3CCn4c(cc5c4CCCC5)C3=O)c2CO)cc(Nc2ccc(N3CCN(C4COC4)CC3)cn2)c1=O | enzyme activity | inhibitor | – | 0.1 µM | inhibition | 8%
COc1ncccc1-c1cnn2ccc(N3CCN(C(=O)OC(C)C)CC3)nc12 | binding | – | competition with immobilised ligand | 1 µM | remaining binding | 100%
